Compound activity: PubChem BioAssay, several laboratories
Only some compounds are listed: those with a hit (about 1.3% of all), similar ones and a draw of the others.
MT1-MMP act inh: blockers of MT1-MMP proenzyme processing, primary screen, HT1080 RFP-PRO-GFP cells, GFP/RFP fluorescence | Matrix metalloproteinase-14 (Homo sapiens), P50281 | GFP/RFP ratio fluorescence, overnight; percent of plate control window, DMSO zero | GFP/RFP ratio change, % at 20 µM | 360,000 tested, 0.061% active | AID 651647, 2012;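 active means GFP/RFP ratio change of at least 30% with cell ATP level not reduced by more than half and red fluorescence within 50% of control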
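Material – HT1080 RFP-PRO-GFP cells · Control set – DMSO wells and RFP-L50D-GFP cells · Incubation – overnight cell settling, then overnight compound exposure, 37 °C, 5% CO2 · Compound dosing – single-point 20 µM compound, 1% DMSO · Read-out – GFP/RFP fluorescence ratio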
sPLA2-III inh: human group III sPLA2 inhibitors, primary screen, biochemical, QFRET, BODIPY PC-A2 liposome substrate; inhibition, % at 12.2 µM; Group 3 secretory phospholipase A2 (Homo sapiens), Q9NZ20; QFRET BODIPY PC-A2 liposome hydrolysis, fluorescence; 370,000 tested, 0.56% active;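 active means inhibition above mean plus 3 SD of compounds lying within the high and low control bounds, cut at about 19% in these data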;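 further: 0% = median of test compound wells and 100% = no enzyme DMSO wells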
Target sequence (Q9NZ20 whole entry, looked up): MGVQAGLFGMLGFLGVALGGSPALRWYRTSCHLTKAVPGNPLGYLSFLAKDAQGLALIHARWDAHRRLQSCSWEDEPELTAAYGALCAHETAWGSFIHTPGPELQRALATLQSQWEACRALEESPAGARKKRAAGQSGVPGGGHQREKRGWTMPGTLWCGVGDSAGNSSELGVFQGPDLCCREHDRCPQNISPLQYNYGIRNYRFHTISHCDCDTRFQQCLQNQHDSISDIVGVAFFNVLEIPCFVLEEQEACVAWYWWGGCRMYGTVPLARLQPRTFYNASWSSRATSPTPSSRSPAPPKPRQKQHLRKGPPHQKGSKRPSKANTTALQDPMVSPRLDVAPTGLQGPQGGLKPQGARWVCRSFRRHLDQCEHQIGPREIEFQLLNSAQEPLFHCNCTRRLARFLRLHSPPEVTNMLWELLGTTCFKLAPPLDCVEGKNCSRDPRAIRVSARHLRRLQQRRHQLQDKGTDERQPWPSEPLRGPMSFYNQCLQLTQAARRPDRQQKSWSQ
Efflux pump inh: inhibitors of Candida efflux pumps in yeast, primary screen, S. cerevisiae, Nile Red, multiplex | AID 485275, 2010 | inhibition, % at 10 µM | 330,000 tested, 0.44% active | S. cerevisiae Candida pump triplex;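 active means plate passing quality check with inhibition over a set limit, or well fluorescence over plate mean plus 4 SD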;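 further: Nile Red retained in pooled yeast measured as flow cytometry median fluorescence; 0% = buffer negative control and 100% = Enniatin B positive control; higher means more Nile Red kept so more efflux inhibition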
TAG inh: inhibitors of triacylglycerol accumulation, primary screen, cell-based, uHTS, fluorescence, H9c2; inhibition, % at 12.5 µM; 230,000 tested, 0.66% active; H9c2 cells, Nile Red lipid (TAG) fluorescence; cells loaded with 200 µM oleic acid; AID 651582, 2012;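 active means pattern-corrected inhibition of lipid staining of at least 50% with the nuclear-stain viability signal not falling by more than 50%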;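 further: 0% = DMSO wells and 100% = triacsin C control wells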
sPLA2 confirm: human group III sPLA2 inhibitors, confirmation, biochemical, QFRET, triplicate | shares compounds with sPLA2-III inh | recombinant hGIII-sPLA2, BODIPY PC-A2 QFRET fluorescence | inhibition, % at 12.2 µM | 2,000 tested, 34% active | AID 743280, 2014;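 active means mean inhibition across triplicates above the hit cutoff set in the earlier primary screen, cut at about 19% in these data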;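 further: 0% = enzyme with DMSO and 100% = DMSO wells lacking enzyme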
535nm interf: 535nm fluorescence optical interference, confirmation, artefact control for HGIII-sPLA2 inhibitor project, biochemical, QFRET; shares compounds with sPLA2-III inh; BODIPY FL product fluorescence interference; inhibition, % at 12.2 µM; 2,000 tested, 8.5% active; AID 743282, 2014;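 active means average inhibition above the solvent-only control mean plus 3 SD, cut at about 6% in these data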;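 further: 0% = DMSO with substrate plus product and 100% = DMSO with substrate alone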
BODIPY interf DR: 535nm fluorescence optical interference, dose response, artefact control for HGIII-sPLA2 inhibitor project, biochemical, QFRET | shares compounds with sPLA2-III inh | BODIPY FL product fluorescence interference, cell-free | IC50, µM | 240 tested, under 10 active | AID 743455, 2014;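 active means IC50 at or below 10 µM; inactive means IC50 above 10 µM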
The depositor's hits bear a star.

C=CCc1cc(Cl)ccc1OCCCNC(C)C was read as MT1-MMP act inh 0, sPLA2-III inh 23*, Efflux pump inh 0, sPLA2 confirm -9 and 535nm interf -26.
`COC(=O)c1cc(C)nc(Nc2nc(C(N)Cc3ccc(Cl)cc3)cs2)n1` (configuration not stated) gave MT1-MMP act inh -1, sPLA2-III inh 9 and TAG inh 13.
O=C(NCCc1ccncc1)Nc1ccc(Cl)cc1 was read as MT1-MMP act inh -9, sPLA2-III inh 4, Efflux pump inh 0 and TAG inh -12.
Screening C/C(=N\NC(=O)c1cccc(C)c1O)c1ccc(NC(=O)Cc2ccccc2)cc1 returned MT1-MMP act inh 6, sPLA2-III inh -1, Efflux pump inh 0 and TAG inh -6.
`Oc1ccccc1N=Nc1nc(-c2ccccc2)c(-c2ccccc2)[nH]1` gave MT1-MMP act inh 10, sPLA2-III inh 28*, Efflux pump inh 0, TAG inh -4, sPLA2 confirm 14 and 535nm interf 16*.
Cc1cc(F)ccc1NC(=S)NC1CCCC1 was read as MT1-MMP act inh -1, sPLA2-III inh 10, Efflux pump inh 0 and TAG inh 3.
COc1ccc(-n2cc(CNC3CCN(C)CC3)c(-c3cccc(F)c3)n2)cc1 was read as MT1-MMP act inh 5, sPLA2-III inh -20, Efflux pump inh 0 and TAG inh 17.
Cc1cc(C(=O)NNC(=O)c2sccc2C)c(C)o1 was read as MT1-MMP act inh 7, sPLA2-III inh 2, Efflux pump inh 0 and TAG inh -7.
C/C(=N\NC(=O)c1ccccc1F)c1ccc2c(c1)Nc1ccccc1S2 was read as MT1-MMP act inh 8, sPLA2-III inh 20*, Efflux pump inh 0, sPLA2 confirm 45* and 535nm interf 10*.
CCOC(=O)/C(=N/Nc1ccccc1)c1csc(Nc2ccccc2)n1 was read as MT1-MMP act inh 10, sPLA2-III inh 5 and Efflux pump inh 0.
`FC(F)(F)c1ccccc1CN1CCCc2nc(-c3ccccc3)ccc21` gave sPLA2-III inh 27*, sPLA2 confirm 6 and 535nm interf -1.
`CC(C)C(N)c1csc(Nc2ccc(C(=O)c3ccccc3)cc2)n1` (configuration not stated) gave MT1-MMP act inh -8, sPLA2-III inh 22*, TAG inh 18, sPLA2 confirm 6 and 535nm interf -18.
Screening COCCn1cnc2c(c1=O)c1nc3ccccc3nc1n2/N=C/c1ccco1 returned MT1-MMP act inh 1, sPLA2-III inh 19*, Efflux pump inh 0, TAG inh 7, sPLA2 confirm 5 and 535nm interf -9.
For CCOc1ccc(NC(=S)Nc2ccc(Br)cc2Cl)cc1 the results were MT1-MMP act inh -1, sPLA2-III inh 6, Efflux pump inh 0 and TAG inh -27.
Screening CCC(C)(C)C1CCC2(CC1)NC(=O)N(CC(=O)NCCOc1ccccc1)C2=O (configuration not stated) returned MT1-MMP act inh 1, sPLA2-III inh 5, Efflux pump inh 0 and TAG inh 10.
For CNC(=S)NNC(=O)c1c(C)nc2cc(C)ccn12 the results were MT1-MMP act inh -1, sPLA2-III inh 19*, Efflux pump inh 0, TAG inh 0, sPLA2 confirm 4 and 535nm interf -7.
Fc1ccc(Nc2nc(N3CCOCC3)nc(N3CCOCC3)n2)cc1 was read as MT1-MMP act inh -7, sPLA2-III inh -4 and Efflux pump inh 0.
Screening O=C1c2c(O)ccc(O)c2C(=O)c2c(NCCNCCO)ccc(NCCNCCO)c21 returned MT1-MMP act inh -21, sPLA2-III inh 35*, Efflux pump inh 0, TAG inh 144, sPLA2 confirm 40*, 535nm interf -21 and BODIPY interf DR >122.
For COC(=O)CC#C[C@H](C)[C@@H](NS(C)(=O)=O)C(C)(C)COCc1ccccc1 the results were sPLA2-III inh -7.
For CC(=O)Nc1ccc(-c2csc(NNC(=O)c3ccccc3)n2)cc1 the results were MT1-MMP act inh -4, sPLA2-III inh 33*, Efflux pump inh 0, TAG inh 10, sPLA2 confirm 22* and 535nm interf 4.
`O=C(NCCc1ccncc1)Nc1ccc(F)cc1` gave MT1-MMP act inh 3, sPLA2-III inh 20*, Efflux pump inh 0, TAG inh -1, sPLA2 confirm 4 and 535nm interf -8.
Screening Cn1cccc1C(=O)Nc1nc(-c2ccccn2)cs1 returned MT1-MMP act inh 6, sPLA2-III inh -2 and Efflux pump inh 0.
S=c1[nH]c2cc(Cl)ccc2s1 was read as MT1-MMP act inh -1, sPLA2-III inh 24*, Efflux pump inh 0, sPLA2 confirm 21* and 535nm interf 1.
For O=C(NNC(=S)Nc1ccccc1)Nc1ccccc1 the results were MT1-MMP act inh -1, sPLA2-III inh 5, Efflux pump inh 0 and TAG inh -1.
`CCN(CC)C(=O)C12C(=O)Oc3ccccc3C1C2(C)C(=O)c1ccc(F)cc1` (configuration not stated) gave MT1-MMP act inh -3, sPLA2-III inh 20*, Efflux pump inh 0, TAG inh -7, sPLA2 confirm -2 and 535nm interf -8.
Screening CCC(Oc1ccccc1)C(=O)NCCOC (configuration not stated) returned MT1-MMP act inh 0, sPLA2-III inh 21*, Efflux pump inh 0, sPLA2 confirm 0 and 535nm interf -7.
`COc1ccc(-c2cc(C(=O)NN=Cc3ccccc3F)[nH]n2)cc1` gave sPLA2-III inh 5.
Screening O=C(NCc1ccccc1)N1CCN(Cc2nc3ccccc3c(=O)[nH]2)CC1 returned sPLA2-III inh 3.
CCOc1ccccc1Oc1nc(-c2ccccc2O)nc2ccccc12 was read as MT1-MMP act inh -3, sPLA2-III inh 20*, Efflux pump inh 0, sPLA2 confirm -15 and 535nm interf -2.
